Measured values pooled from the literature.
Each line is one published result; the experiments were not run side by side.
Organism: Pseudomonas aeruginosa
Observed: microbial growth

SMILES	method	strain	notes	MIC
CC1(C)S[C@@H]2[C@H](NC(=O)[C@H](N)c3ccccc3)C(=O)N2[C@H]1C(=O)O	broth dilution	ATCC27853	–	64 µg/mL
CCCCCCC#Cc1cncc(-c2nnc(SCc3cc([N+](=O)[O-])cc([N+](=O)[O-])c3)n2CCOC2OC(CN)C(O)C2O)c1 (stereo not shown)	broth dilution	DSM1128	–	> 64 µg/mL
CCCCCCCCN=c1ccn(CCCCCCCCCCn2ccc(=NCCCCCCCC)cc2)cc1	–	PAO1	–	2 µM
CC1(C)S[C@@H]2[C@H](NC(=O)[C@H](N)c3ccc(O)cc3)C(=O)N2[C@H]1C(=O)O	broth dilution	ATCC27853	–	> 64 µg/mL
Cc1ccc2[nH]nc(-c3nnc(Nc4ccc(Br)cc4)s3)c2c1	–	ATCC27853	–	243 µg/mL
CC[C@H]1OC(=O)[C@H](C)[C@@H](O[C@H]2C[C@@](C)(OC)[C@@H](O)[C@H](C)O2)[C@H](C)[C@@H](O[C@@H]2O[C@H](C)C[C@H](N(C)C)[C@H]2O)[C@](C)(O)C[C@@H](C)CN(C)[C@H](C)[C@@H](O)[C@]1(C)O	broth dilution	ATCC27853	–	32 µg/mL
Cc1ccc2[nH]nc(-c3nnc(Nc4ccc(O)cc4)s3)c2c1	–	ATCC27853	–	63.9 µg/mL
COc1ccc2ccc(O)c(/C=N/[C@H]3CCCC[C@H]3/N=C/c3c(O)cccc3F)c2c1	broth dilution	–	clinical isolate	> 40 µM
C[C@H]1COc2c(N3CCN(C)CC3)c(F)cc3c(=O)c(C(=O)O)cn1c23	–	ATCC27853	drug-resistant strain	1 µg/mL
CCCCCCC#Cc1cncc(-c2nnc(SCc3ccc([N+](=O)[O-])cc3)n2CCCN)c1	broth dilution	DSM1128	–	> 64 µg/mL
Cc1ccc2[nH]nc(-c3nnc(Nc4ccc(C(F)(F)F)cc4)s3)c2c1	–	ATCC27853	–	126 µg/mL
COc1ccc2ccc(O)c(/C=N/[C@H]3CCCC[C@H]3/N=C/c3ccc(OCCN4CCCCC4)cc3O)c2c1	broth dilution	–	–	> 40 µM
CCCCCCC#Cc1cncc(-c2nnc(SCc3cc([N+](=O)[O-])cc([N+](=O)[O-])c3)n2C2CCNCC2)c1	broth dilution	DSM1128	–	> 64 µg/mL
OB1OCc2cc(F)ccc21	broth dilution	–	–	128 µg/mL
CNC(C)C1CCC(N)C(OC2C(N)CC(N)C(OC3OCC(C)(O)C(NC)C3O)C2O)O1 (stereo not shown)	broth dilution	ATCC27853	–	2 µg/mL
Cc1ccc2[nH]nc(-c3nnc(Nc4ccc(Cl)cc4)s3)c2c1	–	ATCC27853	–	119 µg/mL
CN(C)[C@@H]1C(O)=C(C(N)=O)C(=O)[C@@]2(O)C(O)=C3C(=O)c4c(O)cccc4[C@@](C)(O)[C@H]3C[C@@H]12	broth dilution	ATCC27853	–	16 µg/mL
Cc1ccc2[nH]nc(-c3nnc(Nc4ccc(C)c(C)c4)s3)c2c1	–	ATCC27853	–	108 µg/mL
COc1ccc2ccc(O)c(/C=N/[C@H]3CCCC[C@H]3/N=C/c3ccc(-c4ccccc4)cc3O)c2c1	broth dilution	–	clinical isolate	> 40 µM
[H]/N=C(/N)N[C@H]1[C@H](O)[C@@H](O)[C@H](O[C@@H]2O[C@@H](C)[C@](O)(C=O)[C@H]2O[C@@H]2O[C@@H](CO)[C@H](O)[C@@H](O)[C@@H]2NC)[C@@H](N/C(N)=N\[H])[C@@H]1O	broth dilution	ATCC27 ATCC27853	–	20 µg/mL
CCCCCCC#Cc1cncc(-c2nnc(SCc3ccc(Cl)cc3)n2CCCN)c1	broth dilution	DSM1128	–	> 64 µg/mL
Cc1ccc2[nH]nc(-c3nnc(Nc4ccc(F)cc4)s3)c2c1	–	ATCC27853	–	63.9 µg/mL
